In one data set the target is Cytochrome P450 3A4 (Homo sapiens, UniProt P08684). Nature of the data set: Inhibition of human CYP3A4 by fluorescence assay.
Data set [1] concerns the target Sodium-dependent serotonin transporter (Homo sapiens, UniProt P31645). The experiment in a line: Displacement of [3H]citalopram from human recombinant SERT expressed in BacMam virus-transduced cells by scintillation proximity assay. It counts as cell-based. In outline:
(§1)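 BacMam-transduced membranes in SPA format. SERT: 1 mg/mL beads, 6 μg/mL membranes, 3 nM [3H]citalopram. NET: 2 mg/mL beads, 40 μg/mL membranes, 10 nM [3H]nisoxetine. Incubated overnight at room temperature; pKi from pIC50 by Cheng-Prusoff.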

A further data set deals with Cytochrome P450 2D6 (Homo sapiens, UniProt P10635). The experiment in a line: Inhibition of human […] by fluorescence assay. It counts as ADME. A digest of the protocol:
(§2)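 Recombinant human P450 bactosomes (0.1 mg/mL) in 50 mM phosphate, pH 7.4. Test compound at 0.1-10 μM, preincubated 10 min at 37 °C with fluorogenic substrate: ethoxyresorufin 0.5 μM (1A2), FCA 50 μM (2C9), BMC 10 μM (2C19), MMC 10 μM (2D6).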

For the next data set, the target named is Cytochrome P450 2C19 (Homo sapiens, UniProt P33261). Nature of the data set: Inhibition of human CYP2C19 by fluorescence assay. It is filed as ADME. A digest of the protocol: as §2
Chain of Cytochrome P450 2C19 (P33261 whole entry): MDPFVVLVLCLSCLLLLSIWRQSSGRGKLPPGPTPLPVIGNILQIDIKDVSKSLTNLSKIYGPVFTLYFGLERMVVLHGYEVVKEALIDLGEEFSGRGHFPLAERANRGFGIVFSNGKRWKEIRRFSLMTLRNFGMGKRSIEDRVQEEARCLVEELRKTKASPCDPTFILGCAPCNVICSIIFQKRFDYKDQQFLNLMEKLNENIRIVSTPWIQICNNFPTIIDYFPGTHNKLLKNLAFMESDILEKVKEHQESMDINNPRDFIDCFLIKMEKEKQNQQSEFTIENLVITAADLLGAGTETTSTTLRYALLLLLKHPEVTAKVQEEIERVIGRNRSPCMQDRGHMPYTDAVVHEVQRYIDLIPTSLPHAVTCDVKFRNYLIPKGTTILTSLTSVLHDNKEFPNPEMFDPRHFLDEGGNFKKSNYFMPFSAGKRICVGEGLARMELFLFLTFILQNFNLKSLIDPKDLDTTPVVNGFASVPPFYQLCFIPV
A further data set concerns the target T1, Cytochrome P450 1A2 (Homo sapiens, UniProt P05177).
T1 sequence (P05177 whole entry): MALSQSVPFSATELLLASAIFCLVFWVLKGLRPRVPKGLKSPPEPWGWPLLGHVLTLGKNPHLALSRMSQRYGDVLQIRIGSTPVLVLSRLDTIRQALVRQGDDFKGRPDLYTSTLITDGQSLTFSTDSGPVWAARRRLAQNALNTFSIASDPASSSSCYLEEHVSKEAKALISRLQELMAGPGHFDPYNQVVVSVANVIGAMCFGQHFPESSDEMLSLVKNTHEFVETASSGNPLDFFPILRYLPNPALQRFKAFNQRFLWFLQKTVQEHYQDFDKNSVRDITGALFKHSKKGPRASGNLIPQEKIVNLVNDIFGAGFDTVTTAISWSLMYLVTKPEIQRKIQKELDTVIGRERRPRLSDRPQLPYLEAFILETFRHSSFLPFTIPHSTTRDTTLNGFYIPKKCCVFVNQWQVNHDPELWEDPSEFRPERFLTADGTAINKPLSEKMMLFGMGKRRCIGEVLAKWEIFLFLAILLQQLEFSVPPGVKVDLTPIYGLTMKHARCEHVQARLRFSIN
The experiment in a line: Inhibition of human CYP1A2 by fluorescence assay. It is filed as ADME. In outline: as §2

In data set [2] the target is Sodium-dependent noradrenaline transporter (Homo sapiens, UniProt P23975). The experiment in a line: Displacement of [3H]nisoxetine from human recombinant NET expressed in BacMam virus-transduced cells by scintillation proximity assay. It counts as cell-based. A digest of the protocol:
as §1
A general note: In a radioligand displacement assay an active substance lowers the binding of a labelled ligand.

Another data set addresses Cytochrome P450 2C9 (Homo sapiens, UniProt P11712). Nature of the data set: Inhibition of human CYP2C9 by fluorescence assay. It is filed as ADME. In outline:
as §2

Data set [3] addresses Sodium-dependent dopamine transporter (Homo sapiens, UniProt Q01959). The experiment in a line: Displacement of [3H]WIN-35428 from human recombinant DAT expressed in BacMam virus-transduced cells by scintillation proximity assay. It counts as cell-based.
The species named for data set [4] is Homo sapiens. Nature of the data set: Selectivity for human recombinant SERT over human recombinant DAT.
The species entered for data set [5] is Homo sapiens. The experiment in a line: Selectivity for human recombinant NET over human recombinant DAT.
The nature of data set [6]: Fraction unbound in rat brain. It is filed as ADME, tissue-based. The following applies: brain.
Data set [7] can be described thus: Volume of distribution in rat. It counts as ADME, organism-based. The following applies: in vivo.
A short description of data set [8]: Bioavailability in rat. It is filed as ADME, organism-based. The following applies: in vivo.
Data set [9] is described as follows: Ratio of drug level in brain to blood in rat. It is filed as ADME, tissue-based. As to conditions: read-out: BBR.
A short description of data set [10]: (§3) Half life in rat. It is filed as ADME, organism-based. The following applies: in vivo.
A short description of data set [11]: Blood clearance in rat. It counts as ADME, organism-based.
A further data set is filed under the species Rattus norvegicus. The data set is described as §3. It is filed as ADME, organism-based. The following applies: in vivo.
The nature of data set [12]: (§4) Intrinsic clearance in human liver microsomes assessed per gram of protein at 0.5 uM after 30 mins by HPLC-MS/MS analysis. It counts as ADME, Microsome. As to conditions: liver microsomes. A digest of the protocol: (§5)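 Compound at 0.5 μM with rat or human liver microsomes (0.5 mg protein/mL), 50 mM phosphate, pH 7.4, 37 °C, started with NADPH. Sampled at 0-30 min, acetonitrile quench, HPLC-MS/MS. CLi from first-order elimination constant, scaled assuming 52.5 mg microsomal protein/g.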

Data set [13] can be described thus: (§6) Intrinsic clearance in rat liver microsomes assessed per gram of protein at 0.5 uM after 30 mins by HPLC-MS/MS analysis. It is filed as ADME, Microsome. The following applies: liver microsomes. A digest of the protocol: as §5
In general terms: Microsomes from liver hold many membrane-bound enzymes, among them those of drug oxidation.

The test system of data set [14] is Liver microsomes. Described as §4. It counts as ADME, Microsome. As to conditions: microsomes, 0.5 h, 0.5 µM. In outline: as §5
In data set [15] the test system is Liver microsomes. The data set is described as §6. It counts as ADME, Microsome. As to conditions: microsomes, 0.5 h, 0.5 µM. In outline: as §5

In general, IC50 refers to the concentration at which inhibition is half-maximal. Read a low IC50 as greater potency. For orientation: Ki means the dissociation constant of the complex between target and ligand, obtained from inhibition or displacement. As usually defined, the fraction unbound is the share of the substance not bound to proteins or other matrix. A low value points to little free substance. As a reminder, the Vd is a proportionality between amount in the body and measured concentration, not a real space. A lower Vd goes with little distribution into tissue. As usually defined, the bioavailability is dose-corrected exposure relative to a reference, in per cent. High values mean good availability, low ones poor availability. Broadly, the half-life is the time in which the quantity being followed falls by half. What is called clearance is the volume of plasma or blood freed of the substance per unit of time. Lower therefore signals a low capacity for elimination. As usually defined, the CLint scaled is a measure of how fast metabolising enzymes remove a compound, apart from limits set by blood flow. High values mean rapid turnover, low ones slow turnover.

Chain of Sodium-dependent serotonin transporter (P31645 whole entry): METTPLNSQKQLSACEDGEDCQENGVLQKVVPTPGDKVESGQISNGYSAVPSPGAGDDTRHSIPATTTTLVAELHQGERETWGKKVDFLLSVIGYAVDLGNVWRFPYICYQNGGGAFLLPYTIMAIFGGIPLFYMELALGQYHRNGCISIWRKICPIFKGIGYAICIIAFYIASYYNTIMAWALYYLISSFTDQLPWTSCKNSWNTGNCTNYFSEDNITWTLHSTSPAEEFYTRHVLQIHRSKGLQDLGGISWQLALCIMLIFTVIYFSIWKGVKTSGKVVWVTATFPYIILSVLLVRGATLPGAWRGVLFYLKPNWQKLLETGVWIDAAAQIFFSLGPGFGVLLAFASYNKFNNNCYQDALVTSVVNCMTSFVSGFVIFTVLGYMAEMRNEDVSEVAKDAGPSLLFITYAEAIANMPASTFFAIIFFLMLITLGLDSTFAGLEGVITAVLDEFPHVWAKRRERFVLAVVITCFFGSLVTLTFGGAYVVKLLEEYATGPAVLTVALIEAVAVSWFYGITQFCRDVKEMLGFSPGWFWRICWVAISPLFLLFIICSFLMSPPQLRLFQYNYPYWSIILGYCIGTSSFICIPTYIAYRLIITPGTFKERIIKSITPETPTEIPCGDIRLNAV
Chain of Sodium-dependent dopamine transporter (Q01959 whole entry): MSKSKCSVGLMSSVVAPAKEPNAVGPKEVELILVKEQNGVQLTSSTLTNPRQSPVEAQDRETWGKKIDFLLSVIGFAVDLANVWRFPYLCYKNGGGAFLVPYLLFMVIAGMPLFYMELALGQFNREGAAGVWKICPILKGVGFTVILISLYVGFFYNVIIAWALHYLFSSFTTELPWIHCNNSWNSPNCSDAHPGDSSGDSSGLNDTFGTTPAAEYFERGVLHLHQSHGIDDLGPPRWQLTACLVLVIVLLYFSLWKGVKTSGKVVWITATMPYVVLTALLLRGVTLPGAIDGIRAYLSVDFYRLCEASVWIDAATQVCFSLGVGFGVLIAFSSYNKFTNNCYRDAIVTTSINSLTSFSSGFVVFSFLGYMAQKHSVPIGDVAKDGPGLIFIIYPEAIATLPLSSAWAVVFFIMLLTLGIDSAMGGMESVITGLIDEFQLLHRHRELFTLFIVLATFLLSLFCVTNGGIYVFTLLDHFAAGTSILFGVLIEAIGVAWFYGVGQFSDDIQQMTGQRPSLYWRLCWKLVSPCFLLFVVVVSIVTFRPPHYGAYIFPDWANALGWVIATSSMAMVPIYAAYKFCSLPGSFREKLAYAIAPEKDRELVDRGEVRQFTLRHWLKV
Chain of Cytochrome P450 2C9 (P11712 whole entry): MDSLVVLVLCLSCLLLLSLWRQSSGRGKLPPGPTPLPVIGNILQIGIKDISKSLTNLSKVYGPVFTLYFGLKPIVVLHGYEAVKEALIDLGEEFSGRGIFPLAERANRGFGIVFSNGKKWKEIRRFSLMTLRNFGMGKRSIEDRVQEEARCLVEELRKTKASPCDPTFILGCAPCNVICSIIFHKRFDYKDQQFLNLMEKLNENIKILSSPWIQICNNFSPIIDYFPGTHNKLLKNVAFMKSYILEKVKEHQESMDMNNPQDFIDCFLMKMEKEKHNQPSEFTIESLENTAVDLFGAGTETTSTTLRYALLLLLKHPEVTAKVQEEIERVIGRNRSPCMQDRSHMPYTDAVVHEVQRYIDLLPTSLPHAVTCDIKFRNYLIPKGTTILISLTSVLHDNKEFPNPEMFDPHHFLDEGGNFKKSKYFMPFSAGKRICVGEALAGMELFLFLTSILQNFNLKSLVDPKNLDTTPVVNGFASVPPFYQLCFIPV
Chain of Sodium-dependent noradrenaline transporter (P23975 whole entry): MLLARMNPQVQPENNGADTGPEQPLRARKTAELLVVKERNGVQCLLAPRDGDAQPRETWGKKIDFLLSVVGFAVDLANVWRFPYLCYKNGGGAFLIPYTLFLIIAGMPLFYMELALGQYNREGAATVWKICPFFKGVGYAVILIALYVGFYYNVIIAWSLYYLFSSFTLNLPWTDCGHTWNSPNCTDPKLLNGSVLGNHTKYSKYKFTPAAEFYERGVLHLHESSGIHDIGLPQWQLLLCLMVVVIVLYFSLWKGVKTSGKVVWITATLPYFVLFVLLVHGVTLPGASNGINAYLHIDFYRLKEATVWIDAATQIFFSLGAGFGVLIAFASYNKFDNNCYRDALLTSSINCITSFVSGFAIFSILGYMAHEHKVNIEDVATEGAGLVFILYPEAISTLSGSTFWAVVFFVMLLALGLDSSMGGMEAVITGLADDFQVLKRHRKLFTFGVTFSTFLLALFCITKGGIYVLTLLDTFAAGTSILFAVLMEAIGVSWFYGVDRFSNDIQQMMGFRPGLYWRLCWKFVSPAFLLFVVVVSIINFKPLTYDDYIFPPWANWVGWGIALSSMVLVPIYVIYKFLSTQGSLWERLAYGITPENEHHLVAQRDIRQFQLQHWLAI
Chain of Cytochrome P450 2D6 (P10635 whole entry): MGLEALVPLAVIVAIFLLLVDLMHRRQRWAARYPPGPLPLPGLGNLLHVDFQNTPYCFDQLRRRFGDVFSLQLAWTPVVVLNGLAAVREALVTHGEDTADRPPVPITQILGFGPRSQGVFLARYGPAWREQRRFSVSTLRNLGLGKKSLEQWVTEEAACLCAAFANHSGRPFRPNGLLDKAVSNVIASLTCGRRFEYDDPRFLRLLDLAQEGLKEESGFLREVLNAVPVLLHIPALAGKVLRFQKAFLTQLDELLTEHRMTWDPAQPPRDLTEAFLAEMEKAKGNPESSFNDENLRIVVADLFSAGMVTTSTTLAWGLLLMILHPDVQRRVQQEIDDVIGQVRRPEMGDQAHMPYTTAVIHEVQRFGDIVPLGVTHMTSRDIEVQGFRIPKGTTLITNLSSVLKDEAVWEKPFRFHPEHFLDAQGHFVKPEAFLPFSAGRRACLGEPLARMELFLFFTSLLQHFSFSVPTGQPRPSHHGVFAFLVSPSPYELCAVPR
Chain of Cytochrome P450 3A4 (P08684 whole entry): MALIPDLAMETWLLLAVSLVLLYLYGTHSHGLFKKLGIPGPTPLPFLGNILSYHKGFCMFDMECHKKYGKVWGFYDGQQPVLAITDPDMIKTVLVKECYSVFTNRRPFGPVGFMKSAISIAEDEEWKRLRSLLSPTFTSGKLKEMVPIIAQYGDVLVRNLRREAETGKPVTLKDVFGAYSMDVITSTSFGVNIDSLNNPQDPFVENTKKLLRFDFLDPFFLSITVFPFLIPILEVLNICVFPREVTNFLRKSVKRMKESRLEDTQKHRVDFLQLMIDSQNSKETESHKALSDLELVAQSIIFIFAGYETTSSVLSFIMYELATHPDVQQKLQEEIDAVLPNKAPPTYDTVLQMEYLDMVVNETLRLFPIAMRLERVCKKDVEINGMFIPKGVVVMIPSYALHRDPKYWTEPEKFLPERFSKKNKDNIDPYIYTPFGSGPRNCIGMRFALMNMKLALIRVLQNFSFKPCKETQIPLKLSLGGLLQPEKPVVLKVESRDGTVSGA

Turning to `CCOC[C@H]1[C@@H]2CNC[C@@]21c1ccc(Cl)c(Cl)c1` (relative stereo), the 50% inhibitory concentration (IC50) is over 9000 nM against Cytochrome P450 3A4; 4000 nM on Cytochrome P450 2D6; over 9000 nM against Cytochrome P450 2C19; over 9000 nM against Cytochrome P450 1A2; over 9000 nM on Cytochrome P450 2C9. Besides, the Ki in data set [1] was 0.398 nM; in data set [2], 1.58 nM; in [3], 25.1 nM.
For `COC[C@H]1[C@@H]2CNC[C@@]21c1ccc(Cl)c(Cl)c1` (relative stereo), the Selectivity ratio in the data set filed under Homo sapiens [4] and in the data set listed under Homo sapiens [5] was 70 in each case.
The molecule `FC(F)(F)COC[C@@H]1[C@H]2CNC[C@]21c1ccc(Cl)c(Cl)c1` (stereo in doubt) came in with a fraction unbound in data set [6] of 0.006. Also, the figures for the inhibition constant (Ki) in data set [1], in [2] and in data set [3] were 0.631 nM, 1.58 nM and 25.1 nM, respectively. Besides, the Vd in [7] was 3.2 L/kg. This molecule also returned a bioavailability in data set [8] of 41%. Moreover, the Kp in data set [9] amounted to 18. For the same molecule, the half-life in [10] is 1.4 h. Also, the clearance in [11] was found to be 42 mL/min/kg.
Regarding `FC(F)(F)COC[C@H]1[C@@H]2CNC[C@@]21c1ccc(Cl)c(Cl)c1` (stereo in doubt), the fraction unbound in data set [6] is 0.006. The Ki in [1] is 1.26 nM; in data set [2] it was 3.98 nM; in data set [3], 50.1 nM. Moreover, the Kp in data set [9] was determined as 18. In the data set filed under Rattus norvegicus, this molecule showed a t1/2 of 1.4 h.
Take `COC[C@@H]1[C@H]2CNC[C@]21c1ccc2ccccc2c1` (stereo in doubt): the IC50 at Cytochrome P450 3A4 is over 4000 nM; against Cytochrome P450 2D6, over 4000 nM; at Cytochrome P450 2C19, over 4000 nM; at Cytochrome P450 1A2, 900 nM; against Cytochrome P450 2C9 it was over 4000 nM. For the same molecule, the values for the Ki in [1], in [2] and in data set [3] were 0.0794 nM, 0.631 nM and 25.1 nM, respectively. The intrinsic clearance (CLint scaled) at 0.5 µM was 2.2 mL/min/kg in data set [12] and 3.9 mL/min/kg in data set [13].
As to `CC(C)OC[C@@H]1[C@H]2CNC[C@]21c1ccc(Cl)c(Cl)c1` (stereo in doubt), the IC50 against Cytochrome P450 3A4, against Cytochrome P450 2D6, against Cytochrome P450 2C19, at Cytochrome P450 1A2 and at Cytochrome P450 2C9 was over 8000 nM throughout. Moreover, the values for the Ki in [1], in data set [2] and in [3] were 0.126 nM, 0.251 nM and 5.01 nM, respectively. For the same molecule, the CLint scaled at 0.5 µM was 1.4 mL/min/kg in data set [12] and under 0.5 mL/min/kg in data set [13].
The molecule `Clc1ccc([C@@]23CNC[C@@H]2[C@H]3COCC2CC2)cc1Cl` (stereo in doubt) registered a fraction unbound in data set [6] of 0.001. The half-inhibitory concentration (IC50) was over 10000 nM on Cytochrome P450 3A4; 1000 nM on Cytochrome P450 2D6; 3000 nM against Cytochrome P450 2C19; over 10000 nM at Cytochrome P450 1A2; over 10000 nM against Cytochrome P450 2C9. Besides, the inhibition constant Ki in [1] was 0.316 nM; in [2] it was 0.631 nM; in data set [3] it was 12.6 nM. The Vd in data set [7] amounted to 5.2 L/kg. In [8], the bioavailability came out at 32%. Moreover, in [9], the Kp worked out at 10. The CL was under 0.5 mL/min/g with Liver microsomes [14] and 2.6 mL/min/g in the data set with Liver microsomes [15]. Further, the half-life in [10] was 1 h. Moreover, the clearance in data set [11] turned out to be 72 mL/min/kg.

(Values after ChEMBL document CHEMBL1157620, “1-(Aryl)-6-[alkoxyalkyl]-3-azabicyclo[3.1.0]hexanes and 6-(aryl)-6-[alkoxyalkyl]-3-azabicyclo[3.1.0]hexanes: a new series of potent and selective triple reuptake inhibitors” (J Med Chem, 2010).)
